ChEMBL document CHEMBL1806492, “Generation of 'Unnatural Natural Product' library and identification of a small molecule inhibitor of XIAP” (Bioorg Med Chem, 2011)
Calls of active or inactive are those of the source. The calls are words filed in the database; no cut-off is given here. Residues, ends and D or L forms follow the SMILES beside them. *: point of attachment. Cbz = O=C(OCc1ccccc1)*; CH2F = FC*

Assays:
HeLa [1] = test: Induction of sensitization of human HeLa cells to camptothecin-induced apoptosis assessed as induction DNA fragmentation at 10 uM after 24 hrs by propidium iodide-staining based FACS assay; assay type: functional, cell-based
In short: (§1)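 HeLa cells seeded at 1×10^5 cells/well and cultured overnight, then exposed to various concentrations of test compounds for 24 h. Nuclei stained with propidium iodide. Cell death measured by flow cytometry as DNA fragmentation, read as the sub-G1 population.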

[2] = molecular target: E3 ubiquitin-protein ligase XIAP (Homo sapiens) (UniProt P98170); test: Inhibition of human GST-tagged XIAP binding to active human caspase-3 at 3 uM after 1 hrs by GST pull-down assay
Chain of E3 ubiquitin-protein ligase XIAP (Homo sapiens) (P98170 whole entry, the tested form may be a part): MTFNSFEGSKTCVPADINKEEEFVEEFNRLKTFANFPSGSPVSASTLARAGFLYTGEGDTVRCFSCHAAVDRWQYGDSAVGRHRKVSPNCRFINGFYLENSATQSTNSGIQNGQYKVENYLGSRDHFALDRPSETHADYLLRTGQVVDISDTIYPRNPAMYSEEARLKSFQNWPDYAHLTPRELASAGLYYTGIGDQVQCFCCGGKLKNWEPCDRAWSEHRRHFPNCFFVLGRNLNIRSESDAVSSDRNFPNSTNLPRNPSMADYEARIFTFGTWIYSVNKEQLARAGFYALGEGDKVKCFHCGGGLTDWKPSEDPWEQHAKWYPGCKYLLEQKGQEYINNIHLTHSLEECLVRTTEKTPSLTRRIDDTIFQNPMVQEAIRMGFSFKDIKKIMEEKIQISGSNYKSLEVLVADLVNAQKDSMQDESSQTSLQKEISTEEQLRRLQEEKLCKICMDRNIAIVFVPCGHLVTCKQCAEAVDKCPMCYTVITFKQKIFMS

HeLa [3] = test: Induction of sensitization of human HeLa cells to staurosporine-induced apoptosis assessed as induction DNA fragmentation at 10 uM after 24 hrs by propidium iodide-staining based FACS assay; assay type: functional, cell-based; in short: as §1
Caspase-3 (Homo sapiens) = molecular target: T1, Caspase-3 (Homo sapiens) (UniProt P42574); test: Effect on human caspase-3 activity at 10 uM in the absence of XIAP after 1 hrs using fluorogenic tetrapeptide Ac-DEVD-AFC as substrate
T1 sequence (whole entry): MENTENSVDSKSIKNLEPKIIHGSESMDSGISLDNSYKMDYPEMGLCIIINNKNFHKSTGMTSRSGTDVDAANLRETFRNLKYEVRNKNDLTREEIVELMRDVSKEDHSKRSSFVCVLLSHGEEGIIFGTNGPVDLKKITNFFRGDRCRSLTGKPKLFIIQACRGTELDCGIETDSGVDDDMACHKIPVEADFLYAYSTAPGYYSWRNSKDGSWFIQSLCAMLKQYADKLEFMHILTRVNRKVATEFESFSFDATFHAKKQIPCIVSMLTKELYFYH

[4] = molecular target: T2, Protein kinase C epsilon type (Homo sapiens, UniProt Q02156); test: Inhibition of [3H]PDBu binding to PKCepsilon-C1B domain peptide
T2 sequence (Q02156 whole entry): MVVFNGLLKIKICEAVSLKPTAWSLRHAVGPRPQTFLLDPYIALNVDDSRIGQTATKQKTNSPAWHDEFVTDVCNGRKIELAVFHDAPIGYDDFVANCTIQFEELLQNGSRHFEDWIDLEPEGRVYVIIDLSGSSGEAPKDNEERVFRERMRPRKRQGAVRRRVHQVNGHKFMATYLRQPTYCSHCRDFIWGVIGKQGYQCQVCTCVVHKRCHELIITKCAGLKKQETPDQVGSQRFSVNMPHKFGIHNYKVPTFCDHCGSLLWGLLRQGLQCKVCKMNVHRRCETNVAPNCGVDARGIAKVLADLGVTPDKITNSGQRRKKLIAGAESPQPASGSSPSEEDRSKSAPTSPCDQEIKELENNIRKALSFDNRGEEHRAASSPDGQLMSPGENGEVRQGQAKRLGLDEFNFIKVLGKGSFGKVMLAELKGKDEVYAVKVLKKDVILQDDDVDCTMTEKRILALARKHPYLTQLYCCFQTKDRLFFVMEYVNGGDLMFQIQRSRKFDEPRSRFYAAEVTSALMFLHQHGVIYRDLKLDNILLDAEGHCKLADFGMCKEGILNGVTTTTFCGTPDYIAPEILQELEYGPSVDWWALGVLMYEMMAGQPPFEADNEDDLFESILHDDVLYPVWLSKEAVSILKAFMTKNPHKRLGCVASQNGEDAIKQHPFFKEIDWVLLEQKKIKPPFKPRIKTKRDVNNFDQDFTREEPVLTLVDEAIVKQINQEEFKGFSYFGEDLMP

[5] = molecular target: E3 ubiquitin-protein ligase XIAP (Homo sapiens) (UniProt P98170); test: Inhibition of human recombinant GST tagged XIAP expressed in Escherichia coli assessed as restoration of XIAP-mediated suppression of caspase-3 activity after 1 hrs using fluorogenic tetrapeptide Ac-DEVD-AFC substrate by caspase de-repression assay
HeLa [6] = test: Induction of sensitization of human HeLa cells to camptothecin-induced apoptosis at 10 uM after 48 hrs by trypan blue dye exclusion assay; assay type: functional, cell-based
In short: (§2)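 HeLa cells seeded at 2×10^4 cells/well, cultured overnight, then exposed to test compounds at various concentrations for 48 h. Viable cells counted by trypan blue dye exclusion.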

[7] = molecular target: Protein kinase C alpha type (Homo sapiens, UniProt P17252); test: Inhibition of [3H]PDBu binding to PKCalpha-C1A domain peptide
[8] = molecular target: Protein kinase C delta type (Homo sapiens, UniProt Q05655); test: Inhibition of [3H]PDBu binding to PKCdelta-C1B domain peptide
Chain of Protein kinase C delta type (Q05655 whole entry, the tested form may be a part): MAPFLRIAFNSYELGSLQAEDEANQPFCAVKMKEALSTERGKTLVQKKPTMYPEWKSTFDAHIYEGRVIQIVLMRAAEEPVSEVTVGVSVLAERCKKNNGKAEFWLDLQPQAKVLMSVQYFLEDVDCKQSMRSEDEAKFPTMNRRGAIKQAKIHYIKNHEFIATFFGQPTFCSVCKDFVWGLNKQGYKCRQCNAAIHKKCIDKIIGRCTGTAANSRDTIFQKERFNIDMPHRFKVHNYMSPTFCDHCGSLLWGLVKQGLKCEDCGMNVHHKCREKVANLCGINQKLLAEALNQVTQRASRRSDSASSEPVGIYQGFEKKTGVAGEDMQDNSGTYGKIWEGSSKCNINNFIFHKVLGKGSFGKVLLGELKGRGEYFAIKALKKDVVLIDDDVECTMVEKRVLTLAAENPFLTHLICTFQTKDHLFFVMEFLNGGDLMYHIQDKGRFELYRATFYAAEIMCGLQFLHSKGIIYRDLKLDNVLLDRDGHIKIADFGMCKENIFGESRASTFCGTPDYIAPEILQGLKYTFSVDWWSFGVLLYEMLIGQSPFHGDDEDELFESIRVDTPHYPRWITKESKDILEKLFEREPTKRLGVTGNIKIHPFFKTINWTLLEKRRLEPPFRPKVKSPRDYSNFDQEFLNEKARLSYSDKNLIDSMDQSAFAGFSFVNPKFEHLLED

[9] = molecular target: Protein kinase C beta type (Homo sapiens, UniProt P05771); test: Inhibition of [3H]PDBu binding to PKCbeta-C1A domain peptide
Chain of Protein kinase C beta type (P05771 whole entry, the tested form may be a part): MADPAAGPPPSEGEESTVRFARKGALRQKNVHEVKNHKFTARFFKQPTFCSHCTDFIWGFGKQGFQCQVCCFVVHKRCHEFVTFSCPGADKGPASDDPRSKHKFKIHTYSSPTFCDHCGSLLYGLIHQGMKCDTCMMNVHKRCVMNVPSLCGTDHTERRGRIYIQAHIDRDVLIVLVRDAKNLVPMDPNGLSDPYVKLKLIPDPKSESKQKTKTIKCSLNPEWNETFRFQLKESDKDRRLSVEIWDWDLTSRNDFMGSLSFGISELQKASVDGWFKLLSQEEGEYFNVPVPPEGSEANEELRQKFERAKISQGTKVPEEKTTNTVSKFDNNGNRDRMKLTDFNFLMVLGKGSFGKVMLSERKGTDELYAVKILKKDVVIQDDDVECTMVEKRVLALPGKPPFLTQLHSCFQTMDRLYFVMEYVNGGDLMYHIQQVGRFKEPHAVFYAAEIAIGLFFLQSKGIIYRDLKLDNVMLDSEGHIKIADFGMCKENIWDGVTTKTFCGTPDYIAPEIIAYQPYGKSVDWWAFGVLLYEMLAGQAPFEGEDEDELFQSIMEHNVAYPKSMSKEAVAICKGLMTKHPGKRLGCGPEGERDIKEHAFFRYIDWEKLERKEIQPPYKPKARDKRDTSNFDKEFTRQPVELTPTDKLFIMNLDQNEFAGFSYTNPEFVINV

HeLa [10] = test: Induction of sensitization of human HeLa cells to staurosporine-induced apoptosis at 10 uM after 48 hrs by trypan blue dye exclusion assay; assay type: functional, cell-based; in short: as §2
[11] = molecular target: Protein kinase C eta type (Homo sapiens, UniProt P24723); test: Inhibition of [3H]PDBu binding to PKCeta-C1B domain peptide
Chain of Protein kinase C eta type (P24723 whole entry, the tested form may be a part): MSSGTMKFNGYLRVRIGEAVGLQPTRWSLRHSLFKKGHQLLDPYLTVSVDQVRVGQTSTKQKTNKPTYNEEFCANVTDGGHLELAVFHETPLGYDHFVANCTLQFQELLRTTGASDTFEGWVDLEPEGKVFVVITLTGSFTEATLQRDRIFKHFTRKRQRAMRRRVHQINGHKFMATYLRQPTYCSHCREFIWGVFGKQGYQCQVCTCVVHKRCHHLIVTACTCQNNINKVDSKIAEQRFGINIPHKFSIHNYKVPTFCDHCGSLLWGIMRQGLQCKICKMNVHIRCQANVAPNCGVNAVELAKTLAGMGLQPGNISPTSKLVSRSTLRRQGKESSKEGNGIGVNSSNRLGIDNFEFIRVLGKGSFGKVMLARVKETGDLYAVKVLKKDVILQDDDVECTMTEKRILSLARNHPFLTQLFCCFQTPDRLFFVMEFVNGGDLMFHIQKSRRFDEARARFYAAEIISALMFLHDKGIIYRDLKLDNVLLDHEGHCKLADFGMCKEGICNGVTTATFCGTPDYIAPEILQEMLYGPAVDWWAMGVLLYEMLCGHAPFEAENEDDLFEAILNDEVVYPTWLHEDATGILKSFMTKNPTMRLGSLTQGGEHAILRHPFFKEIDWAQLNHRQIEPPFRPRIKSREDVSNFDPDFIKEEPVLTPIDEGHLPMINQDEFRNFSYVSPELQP

[12] = molecular target: Protein kinase C gamma type (Homo sapiens, UniProt P05129); test: Inhibition of [3H]PDBu binding to PKCgamma-C1A domain peptide
HeLa [13] = test: Suppression of camptothecin-induced apoptosis in human HeLa cells assessed as reduction in DNA fragmentation at 100 uM after 24 hrs by propidium iodide-staining based FACS assay; assay type: functional, cell-based
In short: (§3)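 HeLa cells seeded at 1×10^5 cells/well, cultured overnight, treated with test compounds at various concentrations for 24 h. Nuclei stained with propidium iodide; cell death scored by flow cytometry as the sub-G1 (fragmented DNA) population.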

HeLa [14] = test: Suppression of staurosporine-induced apoptosis in human HeLa cells assessed as reduction in DNA fragmentation at 100 uM after 24 hrs by propidium iodide-staining based FACS assay; assay type: functional, cell-based; in short: as §3
HeLa [15] = test: Induction of sensitization of human HeLa cells to camptothecin-induced apoptosis assessed as induction DNA fragmentation at 160 nM after 24 hrs by propidium iodide-staining based FACS assay; assay type: functional, cell-based; in short: as §1
HeLa [16] = test: Induction of sensitization of human HeLa cells to staurosporine-induced apoptosis assessed as induction DNA fragmentation at 160 nM after 24 hrs by propidium iodide-staining based FACS assay; assay type: functional, cell-based; in short: as §1

For `C=C[C@@]1(C)CC[C@](C)(C(C)C)c2cc3c4c(c[nH]c4c21)CC(=O)NC(=O)[C@H](C(C)C)N3C`, the Activity (HeLa [1]) was “Active”, the inhibition [2] was “Active” and the Activity (HeLa [3]) was “Active”. For the same molecule, the inhibition (Caspase-3 (Homo sapiens)) was “inactive”, the Ki [4] was 480 nM and the inhibition [5] was “Active”. For the same molecule, the Activity (HeLa [6]) was “Active”, the Ki [7] was 600 nM and the Ki [8] was 87 nM. The Ki [9] was 730 nM, the Activity (HeLa [10]) was “Active” and the Ki [11] was 360 nM. It also gave a Ki [12] of 660 nM.

With `C=C[C@]1(C)CC[C@@](C)(C(C)C)c2cc3c4c(c[nH]c4c21)C[C@@H](CO)NC(=O)[C@H](C(C)C)N3C` the Activity (HeLa [1]) was “inactive”, the inhibition [2] was “inactive” and the Activity (HeLa [3]) was “inactive”. For the same molecule, the Activity (Caspase-3 (Homo sapiens)) was “Active” and the inhibition [5] was “inactive”.

In the case of `COC(=O)C[C@H](NC(=O)[C@H](C)NC(=O)[C@@H](NC(=O)OCc1ccccc1)C(C)C)C(=O)CF` (Cbz-Val-Ala-Asp(OMe)-CH2F), the Activity (HeLa [13]) is reported as “inactive” and the Activity (HeLa [14]) is reported as “inactive”.

`CCCCCCCCCCCCCC(=O)O[C@@H]1[C@@H](C)[C@@]2(O)[C@@H](C=C(CO)C[C@]3(O)C(=O)C(C)=C[C@@H]23)[C@@H]2C(C)(C)[C@]12OC(C)=O` was tested, and the Activity (HeLa [15]) was “inactive” and the Activity (HeLa [16]) was “inactive”.
